Experimental data reported in ChEMBL document CHEMBL5046273, “Development of a Novel, Small-Molecule Brain-Penetrant Histone Deacetylase Inhibitor That Enhances Spatial Memory Formation in Mice” (J Med Chem, 2022).
Activity calls are given as the source filed them. The rule behind the calls is not given here.

Experiments:
[1] = target: Histone deacetylase (Homo sapiens) (UniProt Q13547+O15379+Q9UBN7+Q92769+Q9UQL6+Q8WUI4+Q9BY41+Q96DB2+P56524+Q9UKV0+Q969S8); details: DU-145, dose 10.0 nM, time 24.0 hrs
DU-145 = assay: Cytotoxicity against human DU-145 cells assessed as reduction in cell viability at 5 to 10 nM incubated for 48 hrs by MTT assay; format: functional, cell-based; details: dose 5-10 nM
Outline: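 DU145 cells in DMEM with 10% FBS were seeded at 14 000 cells/well and allowed to adhere for 24 h. Test agents were diluted from 10 mM DMSO stocks (100, 50, 25 µM; 10, 5, 1.25 nM) and applied in triplicate for 48 h at 37 °C, 5% CO2, with DMSO as vehicle. Read-out was 250 µg/mL MTT for 4 h, DMSO solubilization, and A570 with 690 nm reference. Values normalized to DMSO.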

[2] = Toxicity in ip dosed BALB/c mouse assessed as maximum tolerated dose measured after 2 weeks; format: organism-based; details: BALB/c, in vivo
Outline: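 Healthy BALB/c mice, compound in 20% DMSO/saline, single i.p. dose. One mouse each at 200, 100 and 50 mg/kg, then 25, 12.5 and 6.25 mg/kg if needed, repeated until a tolerated dose was found. Last test repeated once. Mice weighed daily for 8 days; euthanized at >20% weight loss or overt toxicity. Morbidity/mortality followed over 2 weeks; triplicate experiments.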

Histone deacetylase 1 = Histone deacetylase 1 (Homo sapiens, UniProt Q13547); assay: Inhibition of HDAC1 in human DU-145 cells assessed as increase in histone H3 acetylation after 24 hrs by immunofluorescence microscopy; format: cell-based
Chain of Histone deacetylase 1 (Q13547 whole entry): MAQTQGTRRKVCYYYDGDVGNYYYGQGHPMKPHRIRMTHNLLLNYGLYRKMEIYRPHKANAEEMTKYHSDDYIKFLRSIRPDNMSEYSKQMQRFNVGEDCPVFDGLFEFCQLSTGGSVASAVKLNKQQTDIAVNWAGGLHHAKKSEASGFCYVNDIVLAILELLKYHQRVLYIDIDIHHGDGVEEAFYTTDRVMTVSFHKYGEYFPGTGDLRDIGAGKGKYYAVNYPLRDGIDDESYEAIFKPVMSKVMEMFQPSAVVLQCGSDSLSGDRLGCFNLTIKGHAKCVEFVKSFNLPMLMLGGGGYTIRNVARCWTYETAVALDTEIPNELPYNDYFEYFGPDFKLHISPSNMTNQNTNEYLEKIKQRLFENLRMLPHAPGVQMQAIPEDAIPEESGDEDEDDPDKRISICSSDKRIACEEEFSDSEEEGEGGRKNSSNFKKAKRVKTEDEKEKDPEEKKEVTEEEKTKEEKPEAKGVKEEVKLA

Histone deacetylase 2 [3] = target: T1, Histone deacetylase 2 (Homo sapiens, UniProt Q92769); assay: Inhibition of recombinant human full-length HDAC2 incubated for 10 mins by Glo-luminescence assay
T1 sequence (Q92769 whole entry): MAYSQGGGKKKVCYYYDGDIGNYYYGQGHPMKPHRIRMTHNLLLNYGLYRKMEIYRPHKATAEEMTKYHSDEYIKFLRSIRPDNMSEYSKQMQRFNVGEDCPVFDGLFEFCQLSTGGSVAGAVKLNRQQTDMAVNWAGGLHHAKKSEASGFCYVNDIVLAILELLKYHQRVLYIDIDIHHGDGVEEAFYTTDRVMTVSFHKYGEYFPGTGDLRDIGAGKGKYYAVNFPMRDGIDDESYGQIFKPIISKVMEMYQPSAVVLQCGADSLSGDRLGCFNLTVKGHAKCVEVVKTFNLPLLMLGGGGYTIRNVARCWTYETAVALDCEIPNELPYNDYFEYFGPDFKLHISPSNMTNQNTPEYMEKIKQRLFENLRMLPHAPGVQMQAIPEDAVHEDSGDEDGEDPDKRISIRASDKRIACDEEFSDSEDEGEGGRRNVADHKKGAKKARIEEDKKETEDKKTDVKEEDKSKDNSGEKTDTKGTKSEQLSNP
Outline: (§1)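 Compounds were serially diluted and incubated with enzyme for 10 min. HDAC-Glo I/II substrate/developer was then added, and luminescence read after 40 min at 23 °C. IC50 from four-parameter fits from two independent titrations, mean ± SD.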

Histone deacetylase 2 [4] = target: T1, Histone deacetylase 2; assay: Inhibition of recombinant human full-length HDAC2 preincubated for 20 mins with DTT followed by enzyme addition and measured after 10 mins by Glo-luminescence assay
Outline: as §1

SMILES | inhibition [1] | Activity (DU-145) | MTD at 336 h [2] [mg/kg] | IC50 (Histone deacetylase 1) [µM] | IC50 (Histone deacetylase 2 [3]) [µM] | IC50 (Histone deacetylase 2 [4]) [µM]
C/C=C1\NC(=O)[C@H]2CSSCC/C=C/[C@H](CC(=O)N[C@H](C(C)C)C(=O)N2)OC(=O)[C@H](C(C)C)NC1=O [ROMIDEPSIN] | Active | Active | > 200 | 0.0014 | – | –
O=C(O)CC(O)/C=C/CCSSCC/C=C/C(O)CC(=O)O (stereo not drawn) | – | – | – | – | 140 | 28
CCCC[C@@H](NC(=O)CC(O)/C=C/CCSSCC/C=C/C(O)CC(=O)N[C@H](CCCC)C(=O)O)C(=O)O (stereo partly drawn) | – | – | – | – | 140 | 11
